Results pooled from the literature.
Each line is one published result; the experiments were not run side by side.
Target: Maternal embryonic leucine zipper kinase (MELK, Homo sapiens, UniProt Q14680)

CCC(=O)N[C@@H]1CC[C@H](C(=O)N(C)c2ccc(-c3nc4ccccc4o3)cc2)C1
remaining binding (cell-free assay; competition with immobilised ligand; 1 µM): 100%

N[C@H]1CCN(c2nccc(-c3cnn4ncccc34)n2)C1
remaining binding (binding; 1 µM): 69%

O=C(c1ccc(Nc2nccc(-c3cc4ccccc4s3)n2)cc1)N1CCC(N2CCCC2)CC1
remaining binding (binding; competition with immobilised ligand; 1 µM): 100%

COc1ccc2c(c1)O[C@@H](c1ccc(OC)c(OC)c1)C[C@H]2NC(=O)C1(c2ccc3c(c2)OC(F)(F)O3)CC1
remaining binding (cell-free assay; competition with immobilised ligand; 1 µM): 65%

CN(C)c1nccc(-c2cnn3ncccc23)n1
remaining binding (binding; 1 µM): 71%

CCN1CCN(Cc2ccc(C(=O)Nc3ccc(C)c(Oc4ccc5c(c4)CC(=O)N5)c3)cc2C(F)(F)F)CC1
remaining binding (binding; competition with immobilised ligand; 1 µM): 100%

CC1=C(C#N)[C@@H](c2ccc3[nH]nc(C)c3c2)C(C#N)=C(c2ccc(Cl)cc2)N1
remaining binding (cell-free assay; competition with immobilised ligand; 1 µM): 100%

C[C@H]1CCN(c2nccc(-c3cnn4ncccc34)n2)C1
remaining binding (binding; 1 µM): 33%

CNC(=O)Nc1ccc2c(c1)CC[C@@]21OC(=O)N(CC(=O)N(Cc2ccc(F)cc2)[C@@H](C)C(F)(F)F)C1=O
remaining binding (cell-free assay; competition with immobilised ligand; 1 µM): 91%

Nc1ncc2c(n1)-c1c([nH]c3ccc(C#CC4CC4)cc13)CCCC2
remaining binding (binding; competition with immobilised ligand; 1 µM): 100%

O=S(=O)(NC1CCC(c2cc(F)ccc2F)(S(=O)(=O)c2ccc(Cl)cc2)CC1)C(F)(F)F (stereo not shown)
remaining binding (cell-free assay; competition with immobilised ligand; 1 µM): 69%

O=C(c1ccc(Nc2ncc(Cl)c(-c3ccc(Cl)s3)n2)cc1)N1CCC(N2CCCC2)CC1
remaining binding (binding; competition with immobilised ligand; 1 µM): 54%

COc1ccnn2ncc(-c3ccnc(N(C)C)n3)c12
remaining binding (binding; 1 µM): 100%

c1cncc(-c2cccc(Nc3nccc(NC4CCCCC4)n3)c2)c1
remaining binding (binding; competition with immobilised ligand; 10 µM): 84%

Cc1cnc(Nc2ccc(C(=O)N3CCC(N4CCCC4)CC3)cc2)nc1-c1cc2ccccc2s1
remaining binding (binding; competition with immobilised ligand; 1 µM): 81%

FC(F)(F)Oc1cccc(-c2cnc3ccc(-c4ccncc4)nn23)c1
remaining binding (cell-free assay; competition with immobilised ligand; 5 µM): 56%

COc1cnc(Nc2cccc(S(N)(=O)=O)c2)nc1N1CCN(c2ccccc2)CC1
remaining binding (binding; competition with immobilised ligand; 1 µM): 88%

CN(c1nccc(-c2cnn3ncccc23)n1)C1CC1
remaining binding (binding; 1 µM): 73%

CCCCN(CCCC)C(=O)CN1C[C@H](c2cc(OC)c3c(c2)OCO3)[C@@H](C(=O)O)[C@@H]1CC(C)(C)CCC
remaining binding (cell-free assay; competition with immobilised ligand; 1 µM): 100%

F[C@@H]1CCN(c2nccc(-c3cnn4ncccc34)n2)C1
remaining binding (binding; 1 µM): 100%

CNC(=O)[C@@H]1CC[C@@H](n2c(-c3ccc4cnccc4c3)nc3ccc(C(=O)NCc4cccc(C(N)=O)c4)cc32)C1
remaining binding (binding; competition with immobilised ligand; 1 µM): 78%

O=C(NCC1CCOCC1)c1n[nH]cc1NC(=O)c1c(F)cccc1F
remaining binding (binding; competition with immobilised ligand; 1 µM): 69%
